Source: PMC2811258 (Biochemistry, 2009)
Several values for one entry are separate records, joined by “and”; a condition that tells them apart may be missing. Identical values can stand only once. Entries after “also recorded” stand apart in the source; their conditions may differ. Like-named read-outs stand apart in the source and are kept apart here.

Assays:
[1] = molecular target: T1, TmCheA dimer (full-length T. maritima CheA) (Thermotoga maritima, UniProt Q56310); experiment: Competition binding between ATP and TNP-ATP for TmCheA binding sites; conditions: 4 °C, Mg2+
T1 sequence (Q56310 1-671): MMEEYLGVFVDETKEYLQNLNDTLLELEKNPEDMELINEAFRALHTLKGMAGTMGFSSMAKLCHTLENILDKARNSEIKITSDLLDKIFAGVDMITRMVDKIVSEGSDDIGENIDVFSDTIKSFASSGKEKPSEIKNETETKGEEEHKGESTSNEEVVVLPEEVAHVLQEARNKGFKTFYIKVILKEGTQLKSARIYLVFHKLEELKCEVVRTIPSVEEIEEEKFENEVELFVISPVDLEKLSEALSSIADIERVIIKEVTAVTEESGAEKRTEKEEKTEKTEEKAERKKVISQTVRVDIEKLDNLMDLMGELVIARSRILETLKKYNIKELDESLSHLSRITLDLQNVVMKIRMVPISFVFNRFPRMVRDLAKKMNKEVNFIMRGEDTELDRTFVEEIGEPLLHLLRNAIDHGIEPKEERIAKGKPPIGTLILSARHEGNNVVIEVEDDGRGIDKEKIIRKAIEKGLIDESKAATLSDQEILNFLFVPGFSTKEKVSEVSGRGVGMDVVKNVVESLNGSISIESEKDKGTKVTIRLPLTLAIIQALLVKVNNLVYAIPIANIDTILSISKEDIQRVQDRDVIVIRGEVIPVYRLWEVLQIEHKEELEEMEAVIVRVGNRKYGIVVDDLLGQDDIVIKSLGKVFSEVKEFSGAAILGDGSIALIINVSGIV
Summary of the method: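 Competition titrations at 4 °C: TNP-ATP aliquots added to stirred full-length TmCheA (0.6 μM dimer) in TnM buffer (25 mM Tris, 0.5 mM EDTA, 10% glycerol, 25 mM NaCl, 50 mM K-glutamate, 20 mM MgCl2) containing 0, 2.34, 5.9, 11.9 or 23.4 mM ATP. Emission spectra (four-scan averages), background-corrected by mock titrations. At least two independent experiments averaged.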

TmP4 [2] = conditions: read-out: Kd^ATP for TmP4; chromatographic approach; ref [2]; cited from earlier work
[3] = molecular target: T1, TmCheA dimer (full-length T. maritima CheA); assay type: binding; conditions: 4 °C
TmP4 [4] = conditions: read-out: Upper limit of Kd for the TmP4–TNP-ATP binding interaction; previous work; ref [2]; cited from earlier work
[5] = molecular target: T2, TmP4 (isolated P4 domain of T. maritima CheA, monomer) (Thermotoga maritima, UniProt Q56310); experiment: Fluorescence-monitored TNP-ATP binding titrations with TmP4; conditions: 4 °C, Mg2+; λex 520 nm, emission 530–600 nm
T2 sequence (Q56310 356-540): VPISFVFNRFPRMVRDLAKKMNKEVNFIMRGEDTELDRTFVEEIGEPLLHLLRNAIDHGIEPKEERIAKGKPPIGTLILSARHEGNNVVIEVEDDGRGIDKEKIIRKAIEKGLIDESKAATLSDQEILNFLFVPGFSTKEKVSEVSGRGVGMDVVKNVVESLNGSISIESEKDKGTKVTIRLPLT

[6] = without versus with 20 mM MgCl2

| SMILES | Kd2^ATP/Kd1^ATP (affinity difference between the two sites) [1] | Kd ([1]; read-out: Kd1^ATP (high-affinity site of TmCheA dimer), effect of competitor ATP on apparent Kd1^TNP) | Kd (TmP4 [2]) [nM] | IMFC of T.AA.T complex ([3]; 20 mM MgCl2, 0.6 μM TmCheA dimer, two-site model) | IMFC of T.AA complex (IMFC site 1) ([3]; 20 mM MgCl2, TmCheA titrated with excess TNP nucleotide) | IMFC site 2 (second, low-affinity site) ([3]; Mg2+) | IMFC of T.AA complex from reverse stoichiometry titration ([3]; Mg2+, TmCheA added to 0.28 μM TNP-ATP) | IMFC of T.AA complex, absence of Mg2+ ([3]; no MgCl2, 20 mM Na2EDTA) | IMFC of T.AA.T complex, absence of Mg2+ ([3]; no MgCl2, 20 mM Na2EDTA) | Decrease of site 2 affinity in the absence of Mg2+ [3, 6] [fold] | Effect of Mg2+ removal on site 1 binding [3, 6] | Kd ([3]; Kd1^TNP (high-affinity site 1 of TmCheA dimer), Mg2+, forward and reverse titrations at low protein and ligand concentrations (0.002–0.003 μM)) | Kd ([3]; Kd1^TNP, titration of CheA with excess TNP-ATP, Mg2+, 0.003 μM TmCheA dimer, one-site binding model) [nM] | Kd ([3]; Kd1^TNP, titration of TNP-ATP with excess TmCheA, Mg2+, 0.002 μM TNP-ATP, one-site binding model) [nM] | Binding stoichiometry of high-affinity TNP-ATP binding to TmCheA dimer ([3]; reverse titration, 0.28 μM TNP-ATP, Mg2+) | Kd (TmP4 [4]) [nM] | IMFC (integrated molar fluorescence coefficient) of the TmP4 · TNP-ATP complex [5] |
| --- | --- | --- | --- | --- | --- | --- | --- | --- | --- | --- | --- | --- | --- | --- | --- | --- | --- |
| Nc1ncnc2c1ncn2[C@@H]1O[C@H](COP(=O)(O)OP(=O)(O)OP(=O)(O)O)[C@@H](O)[C@H]1O [ATP] | ~10^3 fold | ~6000 nM and 6000 nM | 15000 | – | – | – | – | – | – | – | – | – | – | – | – | – | – |
| Nc1ncnc2c1ncn2[C@@H]1O[C@H](COP(=O)(O)OP(=O)(O)OP(=O)(O)O)[C@H]2OC3(O[C@H]21)C([N+](=O)[O-])=CC(=[N+]([O-])[O-])C=C3[N+](=O)[O-] (some centres unmarked) [TNP-ATP, 2′(3′)-O-(2,4,6-trinitrophenyl)adenosine 5′-triphosphate] | – | – | – | 9.5 × 10^6 cps/μM | 2.0 × 10^6 cps/μM | 7.5 × 10^6 cps/μM | ~2× 10^6 cps/μM and 2.0 × 10^6 cps/μM | 2.4 × 10^6 cps/μM | 8.9 × 10^6 cps/μM | 5 | insensitive to the presence or absence of Mg^2+ | ~1.6 nM and 1.6 nM | 1.8 | 1.4 | each TmCheA dimer can bind one molecule of TNP-ATP with high affinity; also recorded: one TNP-ATP per CheA dimer | ≤ 10 | 1.9 × 10^6 cps/μM |
